The text below walks through data of ChEMBL document CHEMBL1155700, “Cancer chemopreventive agents. New depsidones from Garcinia plants” (J Nat Prod, 2001).

Structures are written as SMILES.

For series [1], the system named is Raji. As to the kind of experiment: Inhibition of 12-O-tetradecanoylphorbol-13-acetate-induced EBV-early antigen activation in human Raji cells assessed as EA activation at 1000 molar ratio after 48 hrs relative to TPA. The series is classed as cell-based. Also on record: scale not given: the % may be the effect or the level left. To be noted: human gammaherpesvirus 4. Put shortly: (§1)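 Raji cells at 10⁶ cells/mL were resuspended in RPMI 1640/10% FCS containing 4 mM n-butyric acid inducer, 32 pmol TPA (20 ng/mL) and 32, 16, 3.2 or 0.32 nmol compound (DMSO), then held 48 h at 37 °C. EA-positive cells were scored blind, at least 500 cells per assay. Activation is expressed as % of the TPA-only positive control (100%), mean ± SD. IC50 is given as mol ratio/TPA.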

Series [2] concerns Raji. As to the kind of experiment: Inhibition of 12-O-tetradecanoylphorbol-13-acetate-induced EBV-early antigen activation in human Raji cells assessed as EA activation at 10 molar ratio after 48 hrs relative to TPA. Also on record: scale not given: the % may be the effect or the level left. To be noted: human gammaherpesvirus 4. The format is cell-based. Put shortly:
as §1

Series [3] can be described thus: Inhibition of 12-O-tetradecanoylphorbol-13-acetate-induced EBV-early antigen activation in human Raji cells assessed as EA activation per 32 pmol TPA after 48 hrs. The format is cell-based, human gammaherpesvirus 4. Put shortly: as §1
Series [4] is described as follows: Cytotoxicity against human Raji cells assessed as cell viability at 10 molar ratio after 48 hrs by trypan blue staining relative to TPA. The settings on record: read-out: Activity. The series is classed as cell-based. Put shortly: (§2)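 Raji cells grown to 10⁶ cells/mL, pelleted, resuspended in RPMI 1640 with 10% FCS, 4 mM n-butyric acid, 32 pmol TPA (20 ng/mL in DMSO) plus test compound in DMSO (0.32–32 nmol; mole ratio to TPA 10–1000). After 48 h at 37 °C, cell number and viability were counted on a hemocytometer by Trypan Blue exclusion. At least 60% viability was required for valid EA data.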

For series [5], the system named is Raji. As to the kind of experiment: Inhibition of 12-O-tetradecanoylphorbol-13-acetate-induced EBV-early antigen activation in human Raji cells assessed as EA activation at 100 molar ratio after 48 hrs relative to TPA. The series is classed as cell-based. More on the design: scale not given: the % may be the effect or the level left. To be noted: human gammaherpesvirus 4. The method, boiled down:
as §1

Series [6] can be described thus: Cytotoxicity against human Raji cells assessed as cell viability at 1000 molar ratio after 48 hrs by trypan blue staining relative to TPA. The settings on record: read-out: Activity. The format is cell-based. Put shortly:
as §2

Series [7] can be described thus: Cytotoxicity against human Raji cells assessed as cell viability at 500 molar ratio after 48 hrs by trypan blue staining relative to TPA. The series is classed as cell-based. The settings on record: read-out: Activity. The method, boiled down:
as §2

Series [8] has as its system Raji. As to the kind of experiment: Inhibition of 12-O-tetradecanoylphorbol-13-acetate-induced EBV-early antigen activation in human Raji cells assessed as EA activation at 500 molar ratio after 48 hrs relative to TPA. The format is cell-based. More on the design: scale not given: the % may be the effect or the level left. To be noted: human gammaherpesvirus 4. The method, boiled down:
as §1

Series [9] in a line: Cytotoxicity against human Raji cells assessed as cell viability at 100 molar ratio after 48 hrs by trypan blue staining relative to TPA. To be noted: read-out: Activity. The series is classed as cell-based. The method, boiled down: as §2

Take `CC1=C(/C=C/C(C)=C/C=C/C(C)=C/C=C/C=C(C)/C=C/C=C(C)/C=C/C2=C(C)CCCC2(C)C)C(C)(C)CCC1` [BETA CAROTENE]: the Activity with Raji [1] was found to be 9.1%; in the series on Raji [2] it was 100%. Besides, the IC50 in [3] is given as 400 molar ratio.

Consider `COc1c(O)cc2c(c1CC=C(C)C)OC(=O)c1c(cc(O)c(CC=C(C)C)c1O)O2` [GARCINISIDONE A], for which, in [4], the viability at 48 h, 10 molar ratio relative to TPA is greater than 80%. Moreover, the Activity is 78.3% in the series with Raji [5], 0% with Raji [1], 91.6% in the series with Raji [2] and 44.2% in the series on Raji [8]. The viability at 48 h, 1000 molar ratio relative to TPA in series [6] came to 70%. The viability at 48 h, 500 molar ratio relative to TPA in series [7] is greater than 80%. Also, the IC50 in series [3] stood at 365 molar ratio. Further, in series [9], the viability at 48 h, 100 molar ratio relative to TPA is greater than 80%.

Take `COc1c(O)cc2c(c1CC=C(C)C)OC(=O)c1c(cc3c(c1O)C=CC(C)(C)O3)O2` [GARCINISIDONE B]: the viability at 48 h, 10 molar ratio relative to TPA in series [4] was greater than 80%. The Activity with Raji [5] worked out at 81.7%; with Raji [1], 0%; in the series with Raji [2], 100%; in the series with Raji [8] it was 50.6%. The viability at 48 h, 1000 molar ratio relative to TPA in [6] is 70%. For the same compound, in series [7], the viability at 48 h, 500 molar ratio relative to TPA is greater than 80%. In addition, the IC50 in series [3] came to 410 molar ratio. In [9], the viability at 48 h, 100 molar ratio relative to TPA is greater than 80%.

With `CC(C)=CCc1c2c(c(O)c3c1Oc1cc(O)c4c(c1OC3=O)C=CC(C)(C)O4)C=CC(C)(C)O2` [GARCINISIDONE C], in series [4], the viability at 48 h, 10 molar ratio relative to TPA is greater than 80%. Besides, the Activity in the series with Raji [5] was 72.2%; with Raji [1], 0%; in the series with Raji [2] it was 93.5%; in the series with Raji [8] it was 41.8%. Besides, the viability at 48 h, 1000 molar ratio relative to TPA in series [6] came out at 70%. The viability at 48 h, 500 molar ratio relative to TPA in series [7] was greater than 80%. Moreover, the IC50 in [3] is 370 molar ratio. Further, the viability at 48 h, 100 molar ratio relative to TPA in [9] is greater than 80%.

`CC(C)=CCc1c(O)c2c(c3c1OC(C)(C)C=C3)Oc1cc(O)c3c(c1OC2=O)C=CC(C)(C)O3` [GARCINISIDONE D]: the viability at 48 h, 10 molar ratio relative to TPA in [4] is greater than 80%. In addition, the Activity in the series on Raji [5] turned out to be 72%; with Raji [1], 0%; in the series on Raji [2], 92.8%; in the series on Raji [8] it was 40.4%. The viability at 48 h, 1000 molar ratio relative to TPA in series [6] was determined as 60%. For the same compound, in series [7], the viability at 48 h, 500 molar ratio relative to TPA was greater than 80%. Also, the IC50 in [3] is recorded as 360 molar ratio. The viability at 48 h, 100 molar ratio relative to TPA in series [9] was greater than 80%.

As to `CC(C)=CCc1c(O)c(CC=C(C)C)c2c(c1O)C(=O)Oc1c(cc(O)c3c1C=CC(C)(C)O3)O2` [GARCINISIDONE E], the viability at 48 h, 10 molar ratio relative to TPA in series [4] was greater than 80%. Also, the Activity is 71.1% in the series on Raji [5], 0% with Raji [1], 90.2% with Raji [2] and 40% with Raji [8]. Also, the viability at 48 h, 1000 molar ratio relative to TPA in series [6] was found to be 70%. In [7], the viability at 48 h, 500 molar ratio relative to TPA is greater than 80%. For the same compound, the IC50 in [3] stood at 350 molar ratio. The viability at 48 h, 100 molar ratio relative to TPA in series [9] was greater than 80%.
